Experiment [1] is described as follows: Binding affinity to CFTR F508 deletion mutant expressed in forskolin-stimulated FRT cells assessed as increase in iodine influx measured as YFP quenching rate after 24 hrs by fluorescence assay. It is filed as cell-based. In short, it runs like this:
(§1)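 ΔF508-CFTR and halide-sensitive YFP coexpressed in FRT cells, held at 27 °C for 24 h for rescue, then stimulated 30–40 min with 20 μM forskolin with or without compound at 0.2, 2 and 20 μM. Fluorescence read before and after I– addition (100 mM final). Normalized decay fitted exponentially for maximal quenching rate; dose–response fitted with Hill equation for potency and maximal effect. Three independent determinations.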

Experiment [2] is described as follows: Bronchodilatory activity in guinea pig trachea assessed as inhibition of carbachol-induced contraction at 10^-5 M. In kind it is functional. Conditions: Cavia porcellus.
Another experiment deals with Aorta. The experiment can be described thus: Vasorelaxant activity in potassium depolarized guinea pig aortic strip assessed as inhibition of calcium-induced contraction at 10^-5 M. It is filed as functional. Conditions: Cavia porcellus. In short, it runs like this:
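Guinea pig aortic strips depolarized with 80 mM K+, with cumulative drug addition. Relaxation given as mean ± SEM. […] Student's t-test against control, P < 0.05.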

Experiment [3] can be described thus: Ratio IC50 for nifedipine to compound for bronchodilatory activity in guinea pig trachea assessed as carbachol-induced contraction. In kind it is functional, Cavia porcellus.
The species named for another experiment is Cavia porcellus. The experiment is described as follows: Negative ionotropic activity in potassium depolarized guinea pig longitudinal smooth muscle assessed as inhibition of calcium-induced contraction at 10^-5 M. In kind it is functional.
Experiment [4] can be described thus: Negative ionotropic activity against potassium-induced contraction in guinea pig left atrium assessed as […] at 5 X 10^-7 M relative to control. In kind it is functional. Conditions: Cavia porcellus, Cardiac atrium. An outline of the steps: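 Isolated guinea pig left atrium paced at 1 Hz. Drugs added cumulatively. Negative inotropic effect expressed as percent change from control, n = 5–6. […] Student's t-test against control at each concentration, P < 0.05. Mean ± SEM.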

A short description of experiment [5]: Negative ionotropic activity against potassium-induced contraction in guinea pig left atrium assessed as decrease in developed tension. As to conditions: Cavia porcellus, Cardiac atrium.
Experiment [6] is described as follows: Bronchodilatory activity in guinea pig trachea assessed as inhibition of carbachol-induced contraction. It is filed as functional, tissue-based, Cavia porcellus.
Experiment [7] can be described thus: Negative ionotropic activity in potassium depolarized guinea pig longitudinal smooth muscle assessed as inhibition of calcium-induced contraction. In kind it is functional, Cavia porcellus.
Experiment [8] relates to Cystic fibrosis transmembrane conductance regulator (Homo sapiens), P13569 [F508del]. The experiment can be described thus: Activity at CFTR F508 deletion mutant expressed in forskolin-stimulated FRT cells assessed as maximal increase in iodine influx measured as YFP quenching rate after 24 hrs by fluorescence assay relative to nifedipine. In kind it is cell-based. In short, it runs like this:
as §1

Experiment [9] is described as follows: Negative chronotropic activity against potassium-induced contraction in guinea pig right atrium assessed as decrease atrial rate at 10^-5 M relative to control. In kind it is functional. Conditions: Cavia porcellus, Cardiac atrium. In short, it runs like this: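 Spontaneously beating isolated guinea pig right atrium, pretreatment rate 165–190 beats/min. Drugs added cumulatively. Decrease in atrial rate expressed as percent change from control, n = 7–8. […] Control versus treated tested at each concentration by Student's t-test, P < 0.05. Mean ± SEM.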

In experiment [10] the test system is Cystic fibrosis transmembrane conductance regulator (Homo sapiens), P13569 [F508del]. The experiment is described as follows: Activity at CFTR F508 deletion mutant expressed in forskolin-stimulated FRT cells assessed as maximal increase in iodine influx measured as YFP quenching rate after 24 hrs by fluorescence assay. In kind it is cell-based. An outline of the steps: as §1

Each structure is given as a SMILES string.

Chain of Cystic fibrosis transmembrane conductance regulator (Homo sapiens), P13569 [F508del] (P13569 as listed by the source): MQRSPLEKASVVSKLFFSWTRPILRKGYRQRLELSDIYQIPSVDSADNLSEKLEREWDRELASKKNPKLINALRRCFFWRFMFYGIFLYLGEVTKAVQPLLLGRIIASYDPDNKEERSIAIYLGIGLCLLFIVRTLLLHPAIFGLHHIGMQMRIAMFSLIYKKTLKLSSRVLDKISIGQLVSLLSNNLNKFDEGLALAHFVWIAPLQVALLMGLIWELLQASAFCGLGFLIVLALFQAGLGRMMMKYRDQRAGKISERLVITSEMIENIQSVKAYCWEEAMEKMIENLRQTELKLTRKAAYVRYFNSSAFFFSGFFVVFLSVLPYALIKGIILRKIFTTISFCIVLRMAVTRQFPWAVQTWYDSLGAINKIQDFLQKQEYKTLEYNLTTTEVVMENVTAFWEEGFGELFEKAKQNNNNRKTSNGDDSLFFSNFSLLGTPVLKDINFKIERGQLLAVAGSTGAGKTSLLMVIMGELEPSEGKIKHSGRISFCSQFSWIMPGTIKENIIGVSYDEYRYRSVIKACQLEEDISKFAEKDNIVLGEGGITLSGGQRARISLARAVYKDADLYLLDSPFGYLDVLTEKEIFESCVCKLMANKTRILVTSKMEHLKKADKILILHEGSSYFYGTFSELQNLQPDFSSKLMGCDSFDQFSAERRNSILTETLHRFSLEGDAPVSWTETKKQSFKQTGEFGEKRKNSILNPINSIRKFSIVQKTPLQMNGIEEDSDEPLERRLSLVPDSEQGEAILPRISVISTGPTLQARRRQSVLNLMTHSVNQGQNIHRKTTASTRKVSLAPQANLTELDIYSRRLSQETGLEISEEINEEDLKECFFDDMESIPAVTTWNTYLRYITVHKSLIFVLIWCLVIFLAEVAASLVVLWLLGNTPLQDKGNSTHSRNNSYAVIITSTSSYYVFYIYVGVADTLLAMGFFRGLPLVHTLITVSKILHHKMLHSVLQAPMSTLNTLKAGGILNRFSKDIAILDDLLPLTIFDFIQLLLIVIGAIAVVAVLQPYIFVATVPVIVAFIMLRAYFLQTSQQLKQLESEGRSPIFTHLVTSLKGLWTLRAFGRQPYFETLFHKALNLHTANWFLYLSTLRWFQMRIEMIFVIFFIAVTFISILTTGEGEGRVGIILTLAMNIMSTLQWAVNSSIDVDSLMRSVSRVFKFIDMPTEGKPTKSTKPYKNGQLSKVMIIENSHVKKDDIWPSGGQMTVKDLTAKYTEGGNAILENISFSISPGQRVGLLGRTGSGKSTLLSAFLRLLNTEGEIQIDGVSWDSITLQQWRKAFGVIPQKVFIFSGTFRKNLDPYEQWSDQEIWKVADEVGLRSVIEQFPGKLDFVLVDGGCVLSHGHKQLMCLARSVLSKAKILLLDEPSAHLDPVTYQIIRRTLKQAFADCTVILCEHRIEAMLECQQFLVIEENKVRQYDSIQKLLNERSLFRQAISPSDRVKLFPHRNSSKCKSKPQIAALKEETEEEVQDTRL

Regarding `C=CCOC(=O)C1=C(C)NC(C)=C(C(=O)OCC=C)C1c1ccc(C(C)(C)C)cc1`, the Kd in experiment [1] was determined as 170 nM. Moreover, the inhibition at 10 µM came out at 68% in experiment [2], 12% in the experiment on Aorta and 5% in experiment [9]. Also, the “Ratio IC50” value in experiment [3] turned out to be 163. For the same compound, the inhibition in the experiment listed under Cavia porcellus worked out at 52%. The inhibition at 0.5 µM in experiment [4] is 71%. In addition, the EC50 in [5] was found to be 2.2 nM. For the same compound, the concentration for half-maximal inhibition (IC50) in experiment [6] is 0.59 nM; in [7], 1850 nM. Besides, in experiment [8], the Ratio was found to be 17. In addition, the Emax in experiment [10] turned out to be 56 ms-1.

The values above are taken from ChEMBL document CHEMBL1811821, “Cystic fibrosis: a new target for 4-Imidazo[2,1-b]thiazole-1,4-dihydropyridines” (J Med Chem, 2011).
